The source made the active and inactive calls. The calls are words filed in the database; no cut-off is given here.
Tests used:
[1] = biological target: Polyamine deacetylase HDAC10 (Homo sapiens, UniProt Q969S8); assay: Inhibition of HDAC 10 in human HeLa nuclear extract measured after 60 mins by fluorometric analysis
Histone deacetylase 5 = Histone deacetylase 5 (Homo sapiens, UniProt Q9UQL6); assay: Inhibition of HDAC 5 in human HeLa nuclear extract using fluorogenic HDAC class 2A substrate measured after 60 mins by fluorometric analysis
MOLT-4 [2] = assay: Induction of mitochondrial membrane potential loss in human MOLT4 cells at 0.125 uM measured after 48 hrs by Rh123 dye-based flow cytometric analysis (reference value: 9.6%); type: functional
Procedure, shortened: (§1)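 Cells seeded in 6-well plates 2-4 h, then 48 h with compound; Rh-123 1 µM added for the final half hour; cells centrifuged, washed twice in PBS, resuspended in PBS, and Ψm loss quantified by flow cytometry as percentage of cells.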

MOLT-4 [3] = assay: Cytotoxicity against human MOLT4 cells assessed as growth inhibition after 48 hrs by MTT assay; type: functional, cell-based; details: MOLT-4, 48 h
A549 [4] = assay: Cytotoxicity against human A549 cells assessed as growth inhibition at 10 uM after 48 hrs by MTT assay; type: functional; details: A549, 48 h, read-out: GI
Procedure, shortened: (§2)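 MTT assay, 48 h exposure; adherent lines seeded 12 h and suspension lines 4 h before compound. Media: RPMI-1640/10% FCS (THP-1, HL-60, Colo-205, Caco-2, A549), DMEM/10% FCS (A549, MIAPaCa-2, MCF-7). MTT 4 h, formazan dissolved in DMSO, absorbance 570 nm. Mean ± S.D of three experiments in triplicate; SAHA 5 µM reference.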

Histone deacetylase 4 = Histone deacetylase 4 (Homo sapiens, UniProt P56524); assay: Inhibition of HDAC 4 in human HeLa nuclear extract using fluorogenic HDAC class 2A substrate measured after 60 mins by fluorometric analysis
MOLT-4 [5] = assay: Induction of reactive oxygen species in human MOLT4 cells at 0.125 uM measured after 48 hrs by H2DCFDA dye-based flow cytometric analysis (reference value: 1.1%); type: functional
HL-60 [6] = assay: Induction of mitochondrial membrane potential loss in human HL60 cells assessed as intact mitochondrial membrane potential at 5 uM measured after 48 hrs by Rh123 dye-based flow cytometric analysis (reference value: 91.3%); type: functional; procedure, shortened: as §1
HL-60 [7] = assay: Induction of mitochondrial membrane potential loss in human HL60 cells at 0.125 uM measured after 48 hrs by Rh123 dye-based flow cytometric analysis (reference value: 5.6%); type: functional; procedure, shortened: as §1
HL-60 [8] = assay: Induction of mitochondrial membrane potential loss in human HL60 cells at 5 uM measured after 48 hrs by Rh123 dye-based flow cytometric analysis (reference value: 5.6%); type: functional; procedure, shortened: as §1
MOLT-4 [9] = assay: Induction of mitochondrial membrane potential loss in human MOLT4 cells at 5 uM measured after 48 hrs by Rh123 dye-based flow cytometric analysis (reference value: 9.6%); type: functional; procedure, shortened: as §1
THP-1 [10] = assay: Antimigratory activity in human THP1 cells at 0.125 uM after 48 hrs by wound healing assay; type: functional, cell-based
Procedure, shortened: (§3)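 THP-1 cells seeded at high density, attached overnight; monolayer scratched with a pipette tip, debris removed by PBS washes, then test compound added after wounding. Incubated 48 h under standard culture conditions (37°C, 5% CO2); wound images taken at various intervals from time zero.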

THP-1 [11] = assay: Cytotoxicity against human THP1 cells assessed as growth inhibition after 48 hrs by MTT assay; type: functional, cell-based; details: THP-1, 48 h
MCF-10A = assay: Cytotoxicity against human MCF10A cells assessed as growth inhibition after 48 hrs by MTT assay; type: ADME, cell-based
HL-60 [12] = assay: Induction of autophagy in human HL60 cells assessed as intracellular LC-3B distribution at 10 uM after 48 hrs by DAPI dye-based immunofluorescent microscopic analysis; type: functional, cell-based
Procedure, shortened: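 After 48 h treatment (SAHA 1.0 µM control), cells put on poly-lysine coverslips, fixed 15 min in 4% paraformaldehyde, permeabilised with 0.1% Triton X-100, blocked in 10% BSA; anti-LC-3B 1:100 for 1 h, Alexa Fluor 488 secondary 1:500 for 1 h, DAPI 1 µg/ml counterstain; imaged with 60X oil objective.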

MIA PaCa-2 = assay: Cytotoxicity against human MIAPaCa2 cells assessed as growth inhibition at 10 uM after 48 hrs by MTT assay; type: functional; details: MIA PaCa-2, 48 h, read-out: GI; procedure, shortened: as §2
THP-1 [13] = assay: Antimigratory activity in human THP1 cells at 10 uM after 48 hrs by wound healing assay; type: functional, cell-based; procedure, shortened: as §3
MOLT-4 [14] = assay: Induction of mitochondrial membrane potential loss in human MOLT4 cells at 10 uM measured after 48 hrs by Rh123 dye-based flow cytometric analysis (reference value: 9.6%); type: functional; procedure, shortened: as §1
HL-60 [15] = assay: Induction of reactive oxygen species in human HL60 cells at 5 uM measured after 48 hrs by H2DCFDA dye-based flow cytometric analysis (reference value: 0.4%); type: functional
P388 = assay: Antitumor activity against mouse P388 cells implanted in CDF1 mouse assessed as increase in median survival time at 50 mg/kg, ip administered for 9 consecutive days; type: functional
Procedure, shortened: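 P388 leukemia cells were harvested from 6–7-day-old ascites grown in the peritoneum of female DBA/2 mice. Female CDF1 mice (18–23 g) received 5×10^5 cells i.p. on day 0. Next day they were randomized into groups of 7 and dosed i.p. daily for 9 consecutive days; controls got 0.2 ml normal saline. Mortality was followed to day 18, with median survival time and %T/C calculated.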

MCF7 = assay: Cytotoxicity against human MCF7 cells assessed as growth inhibition after 48 hrs by MTT assay; type: functional, cell-based; details: MCF7, 48 h
HL-60 [16] = assay: Induction of reactive oxygen species in human HL60 cells at 1 uM measured after 48 hrs by H2DCFDA dye-based flow cytometric analysis (reference value: 0.4%); type: functional
PC-3 = assay: Cytotoxicity against human PC3 cells assessed as growth inhibition at 10 uM after 48 hrs by MTT assay; type: functional; details: PC-3, 48 h, read-out: GI
Homo sapiens = organism: Homo sapiens; assay: Inhibition of HDAC in human MOLT4 cells assessed as increase in acetylated H4K5 levels after 48 hrs by Western blot analysis; type: cell-based
Procedure, shortened: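 Cells seeded 2-4 h, treated 48 h with graded compound concentrations (SAHA control); histones acid-extracted (HEPES pH 9 buffer, 0.2 N HCl, 1 h on ice), Bradford-normalised, resolved on 18% SDS gels, blotted to PVDF, probed for acetyl-H3K18 and acetyl-H4K5 with H3 and β-actin loading controls; ECL detection.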

HL-60 [17] = assay: Induction of DNA damage in human HL60 cells by comet assay; type: functional, cell-based
Procedure, shortened: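 Alkaline comet assay on HL-60 cells in 0.5% low-melting agarose; lysis 2 h cold (2.5 M NaCl, 100 mM Na2EDTA, 10 mM Tris, pH 10, plus 1% Triton X-100); electrophoresis pH>13, 24 V, 300 mA, 40 min; neutralised pH 7.5, ethidium bromide stained; about 100 cells scored by image analysis, dim light.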

HL-60 [18] = assay: Induction of mitochondrial membrane potential loss in human HL60 cells assessed as intact mitochondrial membrane potential at 10 uM measured after 48 hrs by Rh123 dye-based flow cytometric analysis (reference value: 91.3%); type: functional; procedure, shortened: as §1
A549 [19] = assay: Cytotoxicity against human A549 cells assessed as growth inhibition after 48 hrs by MTT assay; type: functional, cell-based; details: A549, 48 h

Histone deacetylase 4, sequence (P56524 whole entry): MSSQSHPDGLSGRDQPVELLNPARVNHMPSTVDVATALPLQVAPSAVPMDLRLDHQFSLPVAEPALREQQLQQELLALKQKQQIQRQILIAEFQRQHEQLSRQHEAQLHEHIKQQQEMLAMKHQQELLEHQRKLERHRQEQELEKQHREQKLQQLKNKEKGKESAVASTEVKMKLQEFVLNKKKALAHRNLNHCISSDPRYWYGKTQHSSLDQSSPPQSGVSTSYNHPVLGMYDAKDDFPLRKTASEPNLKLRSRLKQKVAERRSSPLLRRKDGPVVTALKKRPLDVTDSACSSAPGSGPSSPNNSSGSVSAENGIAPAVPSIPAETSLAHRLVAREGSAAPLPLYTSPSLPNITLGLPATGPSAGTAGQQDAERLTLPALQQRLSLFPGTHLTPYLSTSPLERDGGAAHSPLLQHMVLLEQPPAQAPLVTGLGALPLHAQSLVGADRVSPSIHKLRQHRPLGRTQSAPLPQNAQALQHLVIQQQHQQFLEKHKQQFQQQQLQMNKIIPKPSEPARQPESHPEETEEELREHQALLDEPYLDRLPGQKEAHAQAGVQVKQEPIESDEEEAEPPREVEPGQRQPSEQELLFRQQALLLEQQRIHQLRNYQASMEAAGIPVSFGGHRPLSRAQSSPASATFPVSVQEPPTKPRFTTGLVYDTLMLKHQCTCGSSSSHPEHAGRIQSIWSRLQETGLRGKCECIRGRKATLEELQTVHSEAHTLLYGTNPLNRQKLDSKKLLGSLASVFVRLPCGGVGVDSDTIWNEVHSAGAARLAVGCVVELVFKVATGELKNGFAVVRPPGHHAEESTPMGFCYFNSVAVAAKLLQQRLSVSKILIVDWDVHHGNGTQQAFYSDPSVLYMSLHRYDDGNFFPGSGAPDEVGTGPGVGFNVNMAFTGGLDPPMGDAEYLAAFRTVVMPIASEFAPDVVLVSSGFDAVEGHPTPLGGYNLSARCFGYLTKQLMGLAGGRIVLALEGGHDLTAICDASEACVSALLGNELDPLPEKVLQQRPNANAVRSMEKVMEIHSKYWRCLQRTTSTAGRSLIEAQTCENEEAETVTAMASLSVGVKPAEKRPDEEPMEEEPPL
Polyamine deacetylase HDAC10, sequence (Q969S8 whole entry): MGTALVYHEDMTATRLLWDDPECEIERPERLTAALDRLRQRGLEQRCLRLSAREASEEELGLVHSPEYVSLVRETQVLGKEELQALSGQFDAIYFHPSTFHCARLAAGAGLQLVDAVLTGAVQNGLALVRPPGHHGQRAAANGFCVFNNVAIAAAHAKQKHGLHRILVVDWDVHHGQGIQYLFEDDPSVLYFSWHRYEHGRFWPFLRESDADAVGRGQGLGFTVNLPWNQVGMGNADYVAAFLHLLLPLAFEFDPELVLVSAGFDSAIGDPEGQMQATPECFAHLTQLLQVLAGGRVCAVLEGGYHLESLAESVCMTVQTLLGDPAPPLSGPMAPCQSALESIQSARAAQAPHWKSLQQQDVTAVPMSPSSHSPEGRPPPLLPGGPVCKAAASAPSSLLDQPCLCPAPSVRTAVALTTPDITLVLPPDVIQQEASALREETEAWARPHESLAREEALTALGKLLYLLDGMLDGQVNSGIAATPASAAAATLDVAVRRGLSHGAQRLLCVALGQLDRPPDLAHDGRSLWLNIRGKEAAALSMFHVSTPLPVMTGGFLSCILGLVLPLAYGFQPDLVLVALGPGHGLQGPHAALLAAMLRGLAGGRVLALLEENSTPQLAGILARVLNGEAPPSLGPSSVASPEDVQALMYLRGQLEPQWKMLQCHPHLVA
Histone deacetylase 5, sequence (Q9UQL6 whole entry): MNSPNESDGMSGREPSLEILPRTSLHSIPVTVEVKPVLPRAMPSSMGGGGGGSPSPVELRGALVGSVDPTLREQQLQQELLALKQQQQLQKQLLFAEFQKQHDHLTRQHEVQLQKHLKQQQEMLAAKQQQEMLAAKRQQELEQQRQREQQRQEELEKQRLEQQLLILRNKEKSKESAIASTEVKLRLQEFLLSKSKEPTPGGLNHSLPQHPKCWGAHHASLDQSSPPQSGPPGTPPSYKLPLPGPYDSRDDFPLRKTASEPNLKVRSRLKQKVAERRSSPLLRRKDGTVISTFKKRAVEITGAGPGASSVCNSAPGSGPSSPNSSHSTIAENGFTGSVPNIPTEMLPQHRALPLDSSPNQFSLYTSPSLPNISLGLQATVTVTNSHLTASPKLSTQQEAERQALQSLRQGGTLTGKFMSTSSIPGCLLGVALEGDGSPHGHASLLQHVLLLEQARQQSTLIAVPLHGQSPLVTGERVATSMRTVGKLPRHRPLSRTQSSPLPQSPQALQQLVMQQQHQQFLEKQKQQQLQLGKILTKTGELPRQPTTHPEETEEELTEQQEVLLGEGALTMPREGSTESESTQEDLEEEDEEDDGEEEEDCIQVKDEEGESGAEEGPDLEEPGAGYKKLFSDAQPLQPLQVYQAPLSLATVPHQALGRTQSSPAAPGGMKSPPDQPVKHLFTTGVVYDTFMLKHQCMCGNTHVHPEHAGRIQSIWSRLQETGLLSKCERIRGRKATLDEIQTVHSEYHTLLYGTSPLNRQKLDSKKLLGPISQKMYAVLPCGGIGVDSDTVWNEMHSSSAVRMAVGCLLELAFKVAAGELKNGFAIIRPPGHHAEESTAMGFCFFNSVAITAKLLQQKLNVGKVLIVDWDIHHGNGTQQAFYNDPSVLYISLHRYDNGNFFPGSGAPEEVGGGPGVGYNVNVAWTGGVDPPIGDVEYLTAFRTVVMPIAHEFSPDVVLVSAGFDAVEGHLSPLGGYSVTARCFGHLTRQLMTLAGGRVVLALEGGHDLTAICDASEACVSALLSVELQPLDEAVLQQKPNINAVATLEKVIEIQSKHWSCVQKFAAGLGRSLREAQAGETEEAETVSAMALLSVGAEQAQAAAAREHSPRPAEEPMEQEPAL

Which results are given for O=C(CCCCCCC(=O)Nc1ccccc1CN1CC[C@H](O)C1)NO?
IC50 [1]: > 10 µM; IC50 (Histone deacetylase 5): 5.39 µM; Activity (MOLT-4 [2]): 2.4%; IC50 (MOLT-4 [3]): 0.81 µM; inhibition of growth at 10 µM (A549 [4]): 84%; IC50 (Histone deacetylase 4): 7.12 µM; Activity (MOLT-4 [5]): 1.3%; Activity (HL-60 [6]): 82.6%; Activity (HL-60 [7]): 7.5%; Activity (HL-60 [8]): 12.1%; Activity (MOLT-4 [9]): 57.5%; Activity (THP-1 [10]): Active; IC50 (THP-1 [11]): 1.3 µM; IC50 (MCF-10A): 37 µM; Activity (HL-60 [12]): Active; inhibition of growth at 10 µM (MIA PaCa-2): 93%; Activity (THP-1 [13]): Active; Activity (MOLT-4 [14]): 67.5%; Activity (HL-60 [15]): 0%; T/C (P388): 92.47%; IC50 (MCF7): 1.5 µM; Activity (HL-60 [16]): 0.6%; inhibition of growth at 10 µM (PC-3): 29%; inhibition (Homo sapiens): Dose-dependent effect; Activity (HL-60 [17]): Dose-dependent effect; Activity (HL-60 [18]): 54.7%; IC50 (A549 [19]): 7 µM

Source: ChEMBL document CHEMBL4049428, “Exploring Derivatives of Quinazoline Alkaloid l-Vasicine as Cap Groups in the Design and Biological Mechanistic Evaluation of Novel Antitumor Histone Deacetylase Inhibitors” (J Med Chem, 2017)
